Measured values: article PMC6745243 (Bioorganic & medicinal chemistry letters, 2019)
Several values for one entry are separate records, joined by “and”; a condition that tells them apart may be missing. Equal values may be shown once. Read-outs that look alike come from different tables or passages of the source.

Tests used:
Aqueous solubility = format: physicochemical
[1] = Mouse; ref Ghoshal, et al. Mol Metab. 2016; cited from earlier work
IP6K family = conditions: cited from earlier work
[2] = Human; ref Ghoshal, et al. Mol Metab. 2016; cited from earlier work
IP6K3 = molecular target: T1, IP6K3 (Homo sapiens, UniProt Q96PC2); assay: ADP-Glo Max assay, purified IP6K3; format: biochemical; conditions: IP6K3 over IP6K1
T1 sequence (Q96PC2 1-410): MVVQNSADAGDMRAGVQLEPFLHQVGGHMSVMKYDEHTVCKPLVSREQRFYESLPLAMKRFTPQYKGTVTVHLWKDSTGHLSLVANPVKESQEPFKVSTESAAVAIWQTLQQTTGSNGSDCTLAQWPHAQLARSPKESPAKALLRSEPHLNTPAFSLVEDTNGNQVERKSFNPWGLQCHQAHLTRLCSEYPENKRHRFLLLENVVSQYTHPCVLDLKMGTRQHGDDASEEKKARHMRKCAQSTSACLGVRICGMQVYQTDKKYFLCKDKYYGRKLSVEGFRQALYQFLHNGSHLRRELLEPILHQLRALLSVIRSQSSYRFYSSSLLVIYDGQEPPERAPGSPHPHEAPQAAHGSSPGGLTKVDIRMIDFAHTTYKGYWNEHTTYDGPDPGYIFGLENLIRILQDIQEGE

[3] = test system: 58 kinases (diversity panel); assay: Off-target kinase diversity panel at Eurofins; format: biochemical; conditions: 10μM, 58 kinases tested
How it was run: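 Kinase panel included metabolically important enzymes, among them GSK3β, AKT, mTOR and PI3K.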

IP6K2 = molecular target: T2, IP6K2 (Homo sapiens, UniProt Q9UHH9); assay: ADP-Glo Max assay, purified IP6K2; format: biochemical; conditions: IP6K2 over IP6K1
T2 sequence (Q9UHH9 1-426): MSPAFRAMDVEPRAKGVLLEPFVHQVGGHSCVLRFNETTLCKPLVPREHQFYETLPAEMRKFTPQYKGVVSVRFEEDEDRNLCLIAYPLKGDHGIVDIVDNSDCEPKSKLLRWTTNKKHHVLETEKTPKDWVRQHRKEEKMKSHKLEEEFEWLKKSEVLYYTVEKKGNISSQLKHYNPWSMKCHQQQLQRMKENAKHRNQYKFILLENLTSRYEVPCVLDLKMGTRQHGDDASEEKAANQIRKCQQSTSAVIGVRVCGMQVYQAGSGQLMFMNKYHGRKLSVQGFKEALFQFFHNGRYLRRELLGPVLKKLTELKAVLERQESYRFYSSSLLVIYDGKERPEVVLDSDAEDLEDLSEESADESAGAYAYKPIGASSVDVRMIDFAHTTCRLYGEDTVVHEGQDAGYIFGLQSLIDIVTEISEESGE

O=[N+]([O-])c1ccc(CNc2nc(NCc3cccc(C(F)(F)F)c3)nc3[nH]cnc23)cc1 [Compound 1, N2-(m-trifluorobenzyl)-N6-(p-nitrobenzyl) purine]
Solubility (Aqueous solubility; 2% DMSO): Mostly insoluble in 2% DMSO | Solubility (Aqueous solubility; aqueous buffers): sparingly soluble | Microsome stability (t1/2) [1]: Mouse 9 min ^** | IP6K selectivity (IP6K family; between IP6K isoforms, ref Padmanabhan, et al. J Biol Chem 2009): Not selective ^* | Potency against the IP6K family (IP6K family): low micromolar potency | Microsome stability (t1/2) [2]: Human 32 min ^**

COc1ccc2c(CCNc3nc(NCc4ccc(=O)[nH]c4)c4nc[nH]c4n3)c[nH]c2c1 [Compound 24]
Selectivity (Ki/Ki IP6K1) (IP6K3): ~50 fold | Number of kinases not significantly inhibited (inactive) [3]: 54 kinases | Number of kinases potently inhibited ([3]; 3 of RAF/MAPK pathway and casein kinase γ): 4 kinases | Selectivity (Ki/Ki IP6K1) (IP6K2): ~ 25 fold and 25 fold
